Results published in ChEMBL document CHEMBL3286164, “Anti-proliferative effect of chalcone derivatives through inactivation of NF-κB in human cancer cells” (Bioorg Med Chem, 2014).

How the values were obtained:
ACHN = assay: Antiproliferative activity against human ACHN cells by SRB method; format: functional
Outline: (§1)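 GI50 against human cancer cell lines is the mean of three independent experiments.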

[1] = target: Nuclear factor NF-kappa-B complex (Homo sapiens, UniProt P19838+Q00653+Q04206); assay: Inhibition of NF-kappaB in human THP1 cells incubated for 2 hrs prior to LPS challenge measured after 16 hrs by SEAP assay; format: cell-based, THP-1
Sequence of Nuclear factor NF-kappa-B complex (P19838 1-433 limits assumed): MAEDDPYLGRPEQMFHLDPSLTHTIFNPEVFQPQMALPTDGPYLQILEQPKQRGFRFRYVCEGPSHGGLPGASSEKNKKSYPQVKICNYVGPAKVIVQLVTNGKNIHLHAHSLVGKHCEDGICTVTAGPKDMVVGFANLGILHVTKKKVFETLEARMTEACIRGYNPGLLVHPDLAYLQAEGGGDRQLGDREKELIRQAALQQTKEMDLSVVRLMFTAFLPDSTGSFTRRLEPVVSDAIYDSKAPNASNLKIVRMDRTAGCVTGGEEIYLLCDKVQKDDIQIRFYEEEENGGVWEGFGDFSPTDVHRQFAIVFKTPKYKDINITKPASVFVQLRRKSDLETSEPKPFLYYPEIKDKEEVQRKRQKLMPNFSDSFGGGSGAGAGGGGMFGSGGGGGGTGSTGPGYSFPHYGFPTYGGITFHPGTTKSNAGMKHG
Sequence of Nuclear factor NF-kappa-B complex (Q00653 1-454 limits assumed): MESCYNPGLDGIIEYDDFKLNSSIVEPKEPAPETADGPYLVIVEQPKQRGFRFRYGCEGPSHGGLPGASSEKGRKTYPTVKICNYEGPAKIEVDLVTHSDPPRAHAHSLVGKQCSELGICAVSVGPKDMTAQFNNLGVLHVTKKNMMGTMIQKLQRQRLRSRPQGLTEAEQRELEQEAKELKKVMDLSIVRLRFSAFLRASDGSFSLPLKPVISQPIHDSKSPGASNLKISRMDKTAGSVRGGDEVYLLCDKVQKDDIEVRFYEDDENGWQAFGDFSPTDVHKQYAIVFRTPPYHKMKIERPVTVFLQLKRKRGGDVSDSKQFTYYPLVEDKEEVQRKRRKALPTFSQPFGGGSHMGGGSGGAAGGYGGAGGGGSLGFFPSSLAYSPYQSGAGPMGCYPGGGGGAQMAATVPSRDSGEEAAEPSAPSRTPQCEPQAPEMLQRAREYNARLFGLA
Sequence of Nuclear factor NF-kappa-B complex (Q04206 whole entry): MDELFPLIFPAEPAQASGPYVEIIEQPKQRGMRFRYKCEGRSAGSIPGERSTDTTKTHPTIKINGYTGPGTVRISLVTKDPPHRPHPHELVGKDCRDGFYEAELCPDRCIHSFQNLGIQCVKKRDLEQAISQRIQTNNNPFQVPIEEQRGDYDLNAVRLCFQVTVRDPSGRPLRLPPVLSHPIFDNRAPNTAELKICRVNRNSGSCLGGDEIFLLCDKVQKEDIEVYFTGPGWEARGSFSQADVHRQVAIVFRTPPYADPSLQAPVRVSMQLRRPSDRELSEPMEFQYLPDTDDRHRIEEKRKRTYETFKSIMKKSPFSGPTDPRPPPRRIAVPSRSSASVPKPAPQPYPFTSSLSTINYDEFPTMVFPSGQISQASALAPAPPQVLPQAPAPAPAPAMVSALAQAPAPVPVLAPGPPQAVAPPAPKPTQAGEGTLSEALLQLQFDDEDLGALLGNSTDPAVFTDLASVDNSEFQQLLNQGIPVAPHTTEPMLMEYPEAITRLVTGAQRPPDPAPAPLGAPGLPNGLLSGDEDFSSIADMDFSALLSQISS
Outline: (§2)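 Reporter cells: RAW 264.7 carrying stably integrated pNF-κB-SEAP-NPT, or THP-1 transfected with pNF-κB-SEAP. Cells were pretreated with compound for 2 h, then stimulated with LPS (1 µg/ml) for 16 h. Culture-medium aliquots were heated at 65 °C for 5 min and incubated with 4-methylumbelliferyl phosphate (500 µM) in the dark for 1 h. Fluorescence was read at ex 360/em 449 nm as RFU. IC50 is the mean of three experiments.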

NCI-H23 = assay: Antiproliferative activity against human NCI-H23 cells by SRB method; format: functional; outline: as §1
PC-3 = assay: Antiproliferative activity against human PC3 cells by SRB method; format: functional; outline: as §1
MDA-MB-231 = assay: Antiproliferative activity against human MDA-MB-231 cells by SRB method; format: functional; outline: as §1
[2] = Antiproliferative activity against human NUGC3 cells by SRB method; format: functional; conditions: NUGC-3; outline: as §1
[3] = Antiproliferative activity against human HCT15 cells by SRB method; format: functional; conditions: HCT-15; outline: as §1
[4] = Inhibition of NF-kappaB in mouse RAW264.7 cells incubated for 2 hrs prior to LPS challenge measured after 16 hrs by SEAP assay; format: cell-based; outline: as §2

GI50 (ACHN) [µM] | IC50 [1] [µM] | GI50 (NCI-H23) [µM] | GI50 (PC-3) [µM] | GI50 (MDA-MB-231) [µM] | IC50 [4] [µM] | SMILES | GI50 [2] [µM] | GI50 [3] [µM]
3.37 | 12 | 3.21 | 3.39 | 3.13 | – | CCC(CC)COc1cccc(O)c1C(=O)/C=C/c1ccc(O)cc1 | 1.96 | 3.42
3.63 | 11 | 11.3 | 3.6 | 3.48 | – | CC(C)CCCOc1cccc(O)c1C(=O)/C=C/c1ccc(O)cc1 | 3.52 | 11.6
3.51 | 13 | 3.16 | 3.04 | 3.41 | – | O=C(/C=C/c1ccc(O)cc1)c1c(O)cccc1OCC1CCCC1 | 2.14 | 3.41
11.3 | – | 12.1 | 11.5 | 10.3 | 10 | CC(C)CCOc1cccc(O)c1C(=O)/C=C/c1ccc(O)cc1 | 12.4 | 10.6
> 30 | > 30 | > 30 | > 30 | > 30 | – | COc1cccc(OCCC(C)(C)C)c1C(=O)/C=C/c1ccc(O)cc1 | > 30 | > 30
3.14 | 3 | 3.13 | 3.22 | 2.38 | – | CC(C)(C)CCOc1cccc(O)c1C(=O)/C=C/c1ccc(O)cc1 | 3.3 | 3.43
3.4 | 18 | 3.37 | 3.48 | 3.34 | – | O=C(/C=C/c1ccc(O)cc1)c1c(O)cccc1OCCC1CCCC1 | 3.2 | 3.31
> 30 | – | > 30 | > 30 | > 30 | – | O=C(/C=C/c1ccc(O)cc1)c1c(O)cccc1OCC1CCCCC1 | > 30 | > 30
> 30 | – | > 30 | > 30 | > 30 | – | CCCCCCOc1cccc(O)c1C(=O)/C=C/c1ccc(O)cc1 | > 30 | > 30

Further lines, the molecule ahead of its results:

SMILES | GI50 (ACHN) [µM] | IC50 [1] [µM] | GI50 (NCI-H23) [µM] | GI50 (PC-3) [µM] | GI50 (MDA-MB-231) [µM] | IC50 [4] [µM] | GI50 [2] [µM] | GI50 [3] [µM]
CC(C)=CCOc1cccc(O)c1C(=O)/C=C/c1ccc(O)cc1 | > 30 | > 30 | > 30 | > 30 | > 30 | – | > 30 | > 30
O=C(/C=C/c1ccc(O)cc1)c1c(O)cccc1OCCC1CCCCC1 | > 30 | > 30 | > 30 | > 30 | > 30 | – | > 30 | > 30
CC(C)(C)CCOc1cccc(O)c1C(=O)CCc1ccc(O)cc1 | > 30 | > 30 | > 30 | > 30 | > 30 | – | > 30 | > 30
CCCCOc1cccc(O)c1C(=O)/C=C/c1ccc(O)cc1 | > 30 | > 30 | > 30 | > 30 | > 30 | – | > 30 | > 30
O=C(/C=C/c1ccc(O)cc1)c1c(O)cccc1OCc1ccccc1 | > 30 | – | > 30 | > 30 | > 30 | – | > 30 | > 30
CC(C)(C)CCOc1cccc(O)c1C(=O)/C=C/c1ccc(S(N)(=O)=O)cc1 | 3.3 | 1.2 | 2.95 | 3.25 | 2.11 | – | 1.17 | 2.93
CC(C)(C)CCOc1cccc(O)c1C(=O)/C=C/c1ccc(C(=O)O)cc1 | 8.45 | 2.8 | 4.77 | 6.5 | 11.2 | – | 5.44 | 2.17
CC(C)COc1cccc(O)c1C(=O)/C=C/c1ccc(O)cc1 | 3.29 | 8 | 3.22 | 2.97 | 3.52 | – | 2.98 | 2.6
COc1cccc2c1C(=O)c1c(O)c3c(c(O)c1C2=O)C[C@@](O)(C(=O)CO)C[C@@H]3O[C@H]1C[C@H](N)[C@H](O)[C@H](C)O1 [DOXORUBICIN] | – | – | – | – | – | – | 1 | –
O=C(/C=C/c1ccc(O)cc1)c1c(O)cccc1OCC12CC3CC(CC(C3)C1)C2 | > 30 | > 30 | > 30 | > 30 | > 30 | – | > 30 | > 30
